Measured values: ChEMBL document CHEMBL4229456, “Salicylic Acid Derivatives Inhibit Oxalate Production in Mouse Hepatocytes with Primary Hyperoxaluria Type 1” (J Med Chem, 2018)
Activity calls are given as the source filed them. No cut-off for these calls is given here.

What was measured:
2-Hydroxyacid oxidase 1 [1] = molecular target: T1, 2-Hydroxyacid oxidase 1 (Mus musculus, UniProt Q9WU19); experiment: Inhibition of glycolate oxidase in C57BL/6 Agxt1-/- mouse hepatocytes using glycolate as substrate assessed as reduction in oxalate production after 24 hrs; type: cell-based
T1 sequence (Q9WU19 whole entry): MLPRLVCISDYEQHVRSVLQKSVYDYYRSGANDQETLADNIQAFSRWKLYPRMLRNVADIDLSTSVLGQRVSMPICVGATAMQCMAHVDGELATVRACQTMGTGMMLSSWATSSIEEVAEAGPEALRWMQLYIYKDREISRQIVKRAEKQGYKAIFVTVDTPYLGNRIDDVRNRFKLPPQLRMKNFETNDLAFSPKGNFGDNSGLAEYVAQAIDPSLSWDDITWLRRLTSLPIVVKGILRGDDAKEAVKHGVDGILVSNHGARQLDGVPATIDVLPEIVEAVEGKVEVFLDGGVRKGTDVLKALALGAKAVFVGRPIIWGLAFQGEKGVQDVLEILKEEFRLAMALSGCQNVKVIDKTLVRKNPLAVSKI
In short: (§1)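 Agxt1-/- hepatocytes from male C57BL/6 mice, 3.0x10^5 cells/well, in Williams E with 5% FBS and insulin/hydrocortisone. After 5 h, switched to serum-free medium and treated across a dose range with 5 mM glycolate. Medium harvested at 24, 48 and 72 h; oxalate measured by oxalate oxidase/HRP kit (MBTH/DMAB dye, 595 nm). EC50 from nonlinear regression of log concentration.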

Hepatocyte [2] = experiment: Cytotoxicity against C57BL/6 Agxt1-/- mouse hepatocytes at 80 uM after 24 to 48 hrs by Celltiter reagent based assay; type: cell-based
In short: (§2)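 Agxt1-/- hepatocytes (male C57BL/6, collagenase perfusion) seeded at 1.0x10^4 cells/well in 96-well plates and given the same compound concentrations as the 6-well oxalate cultures. At each time point, CellTiter 96 AQueous One reagent was added and incubated 2 h at 37°C, 5% CO2, with absorbance read at 493 nm.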

[3] = Drug metabolism in mouse liver microsomes assessed as metabolite formation at 2 uM in presence of NADPH after 60 mins by LC-HRMS method; type: ADME, microsome; conditions: 1 h
2-Hydroxyacid oxidase 1 [4] = molecular target: T1, 2-Hydroxyacid oxidase 1; experiment: Inhibition of glycolate oxidase in C57BL/6 Agxt1-/- mouse hepatocytes using glycolate as substrate assessed as reduction in oxalate production after 48 hrs; type: cell-based; in short: as §1
[5] = molecular target: T2, 2-Hydroxyacid oxidase 1 (Mus musculus) (UniProt Q9WU19); experiment: Inhibition of glycolate oxidase in C57BL/6 Agxt1-/- mouse hepatocytes using glycolate as substrate assessed as relative oxalate level at 10 uM after 24 hrs; type: cell-based
T2 sequence (whole entry): T1 sequence (Q9WU19 whole entry)
In short: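 Primary Agxt1-/- mouse hepatocytes in 6-well plates, serum-free Williams E with 5 mM glycolate, treated with 10 µM compound. Excreted oxalate measured 24 h later by oxalate oxidase–HRP colorimetric kit (595 nm) and expressed relative to untreated control. Mean ± SD, n = 3, one-way ANOVA.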

[6] = molecular target: T2, 2-Hydroxyacid oxidase 1 (Mus musculus); experiment: Inhibition of glycolate oxidase in C57BL/6 Agxt1-/- mouse hepatocytes using glycolate as substrate assessed as reduction in oxalate production at 2.5 uM after 24 hrs post treatment relative to control; type: cell-based
In short: (§3)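 Agxt1-/- primary hepatocytes (3.0x10^5 cells/well), serum-free Williams E with 5 mM glycolate, treated at the stated concentrations. Medium oxalate quantified at the stated time by oxalate oxidase kit (H2O2/HRP, MBTH and DMAB, 595 nm) and expressed relative to control.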

[7] = Half life in mouse liver microsomes at 2 uM in presence of NADPH by LC-HRMS method; type: ADME, microsome
Armoracia rusticana = experiment: Inhibition of horseradish peroxidase at 20 uM after 1 min by sulfonated-DCIP dye based assay
In short: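 HRP counter-screen without mGO or glycolate: H2O2 (10 µL of 1:10 000) with HRP, sulfonated DCIP and 4-aminoantipyrine under mGO assay conditions, compound added from 1 mM DMSO stock. Absorbance read at 515 nm after 1 min, compared with an H2O2 standard curve. Run in duplicate.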

[8] = molecular target: T2, 2-Hydroxyacid oxidase 1 (Mus musculus); experiment: Potency index, ratio of EC50 for CCPST to EC50 for test compound for inhibition of glycolate oxidase in C57BL/6 Agxt1-/- mouse hepatocytes using glycolate as substrate assessed as reduction in oxalate production after 24 to 72 hrs; type: cell-based
[9] = Activity against horseradish peroxidase by oxalate detection based assay
[10] = molecular target: T2, 2-Hydroxyacid oxidase 1 (Mus musculus); experiment: Inhibition of glycolate oxidase in C57BL/6 Agxt1-/- mouse hepatocytes using glycolate as substrate assessed as reduction in oxalate production at 5 uM after 72 hrs post treatment; type: cell-based; in short: as §3
2-Hydroxyacid oxidase 1 [11] = molecular target: T1, 2-Hydroxyacid oxidase 1; experiment: Inhibition of glycolate oxidase in C57BL/6 Agxt1-/- mouse hepatocytes using glycolate as substrate assessed as reduction in oxalate production after 72 hrs; type: cell-based; in short: as §1
Hepatocyte [12] = experiment: Cytotoxicity against C57BL/6 Agxt1-/- mouse hepatocytes after 24 to 48 hrs by Celltiter reagent based assay; type: cell-based; in short: as §2
[13] = molecular target: T2, 2-Hydroxyacid oxidase 1 (Mus musculus); experiment: Inhibition of glycolate oxidase in C57BL/6 Agxt1-/- mouse hepatocytes using glycolate as substrate assessed as reduction in oxalate production at 12.5 uM after 48 hrs post treatment relative to control; type: cell-based; in short: as §3
2-Hydroxyacid oxidase 1 [14] = molecular target: T1, 2-Hydroxyacid oxidase 1; experiment: Inhibition of mouse recombinant glycolate oxidase expressed in Escherichia coli using glycolate as substrate by Dixon plot and Cornish-Bowden plot analysis
In short: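 Recombinant mGO held at constant enzyme concentration and tested with increasing inhibitor at several glycolate concentrations in the HRP/DCIP 515 nm assay. Inhibition type read from Cornish-Bowden and Dixon plots; Ki taken as the intersection of the lines.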

2-Hydroxyacid oxidase 1 [15] = molecular target: T1, 2-Hydroxyacid oxidase 1; experiment: Inhibition of mouse recombinant glycolate oxidase expressed in Escherichia coli using glycolate as substrate by sulfonated DCIP dye-based assay
In short: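 Purified recombinant mGO (10 µL at 0.1 µg/µL) with saturating glycolate (22.2 mM) in 50 mM potassium phosphate pH 7. Compound at 0.2 µM–0.2 mM; H2O2 detected by HRP-coupled sulfonated DCIP/4-aminoantipyrine dye at 515 nm. IC50 from nonlinear dose-response fitting.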

[16] = molecular target: T2, 2-Hydroxyacid oxidase 1 (Mus musculus); experiment: Inhibition of glycolate oxidase in C57BL/6 Agxt1-/- mouse hepatocytes using glycolate as substrate assessed as reduction in oxalate production at 6.25 uM after 24 hrs post treatment relative to control; type: cell-based; in short: as §3
[17] = molecular target: T2, 2-Hydroxyacid oxidase 1 (Mus musculus); experiment: Inhibition of mouse recombinant glycolate oxidase expressed in Escherichia coli at 25 uM using glycolate as substrate after 1 min by sulfonated DCIP dye-based assay relative to control
[18] = molecular target: T2, 2-Hydroxyacid oxidase 1 (Mus musculus); experiment: Inhibition of glycolate oxidase in C57BL/6 Agxt1-/- mouse hepatocytes using glycolate as substrate assessed as reduction in oxalate production at 12.5 uM after 24 hrs post treatment relative to control; type: cell-based; in short: as §3
[19] = molecular target: T2, 2-Hydroxyacid oxidase 1 (Mus musculus); experiment: Potency index, ratio of EC50 for CCPST to EC50 for test compound for inhibition of glycolate oxidase in C57BL/6 Agxt1-/- mouse hepatocytes using glycolate as substrate assessed as reduction in oxalate production after 24 hrs; type: cell-based

Compound	EC50 (2-Hydroxyacid oxidase 1 [1])	Activity (Hepatocyte [2])	Drug metabolism [3]	EC50 (2-Hydroxyacid oxidase 1 [4])	fold change (FC) [5]	inhibition [6]	half-life at 2 µM [7]	inhibition (Armoracia rusticana)	Ratio EC50 [8]	EC50 [9]	inhibition [10]	EC50 (2-Hydroxyacid oxidase 1 [11])	Activity (Hepatocyte [12])	inhibition [13]	Ki (2-Hydroxyacid oxidase 1 [14])	IC50 (2-Hydroxyacid oxidase 1 [15])	inhibition [16]	inhibition [17]	inhibition [18]	Ratio EC50 [19]
O=C(O)c1cc(-c2ccco2)ccc1O	3.59 µM	Toxic	Metabolite_Notdetected	7.88 µM	0	26.5%	61.9 min	12.6%	7	18 µM	Active	9.2 µM	–	–	–	–	–	–	–	–
O=Cc1ccc(-c2ccc(O)c(C(=O)O)c2)o1	3.45 µM	–	–	8.36 µM	0	–	13.3 min	–	7	–	–	11.2 µM	Non-Toxic	62.3%	47.2 µM	38.2 µM	67.3%	42.7%	106%	5
